Source: PubChem BioAssay (several laboratories)
MPTP block – permeability transition pore inhibition; isolated mouse mitochondria, Ca2+ swelling absorbance, 30 min; inhibition, % at 10 µM; 360,000 compounds, 1.4% hits;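 active means inhibition of 50% or more, scaled per plate between neutral and stimulator controls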
ADAM10 inh – inhibitors of human ADAM10; recombinant ADAM10, EDANS/DABCYL FRET peptide cleavage, 3 h; inhibition, % at 7 µM; 370,000 compounds, 0.62% hits;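 active means inhibition above a per-campaign cutoff equal to the mean of compounds falling between control-based bounds plus 3 SD, cut at about 20% in these data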
Target sequence (O14672 214-748 limits assumed): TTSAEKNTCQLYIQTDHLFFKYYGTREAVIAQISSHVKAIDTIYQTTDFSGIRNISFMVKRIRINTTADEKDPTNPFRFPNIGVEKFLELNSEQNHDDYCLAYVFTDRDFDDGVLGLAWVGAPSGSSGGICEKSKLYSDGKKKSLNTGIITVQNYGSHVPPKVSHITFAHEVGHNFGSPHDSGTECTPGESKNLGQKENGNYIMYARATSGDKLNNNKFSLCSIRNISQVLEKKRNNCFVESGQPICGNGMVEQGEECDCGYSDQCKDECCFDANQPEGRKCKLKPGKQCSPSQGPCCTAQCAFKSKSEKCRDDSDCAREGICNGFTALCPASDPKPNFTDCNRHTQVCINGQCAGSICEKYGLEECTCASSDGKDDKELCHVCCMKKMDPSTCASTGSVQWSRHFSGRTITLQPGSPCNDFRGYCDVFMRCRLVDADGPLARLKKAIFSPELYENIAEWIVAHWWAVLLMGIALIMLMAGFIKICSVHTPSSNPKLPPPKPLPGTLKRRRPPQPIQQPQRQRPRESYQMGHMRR
ADAM17 inh – inhibits human ADAM17. AID 720648. recombinant ADAM17, EDANS/DABCYL FRET peptide cleavage. inhibition, % at 6.95 µM. 370,000 compounds, 0.83% hits;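 active means inhibition above the mean of compounds lying between control limits plus 3 SD, set per campaign, cut at about 8.5% in these data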
MT1-MMP act inh – inhibitors of human MT1-MMP activation; 360,000 compounds, 0.061% hits; GFP/RFP ratio change, % at 20 µM; HT1080 RFP-PRO-GFP cells, GFP/RFP ratio fluorescence, overnight; percent of plate control window, DMSO zero; AID 651647;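 active means GFP/RFP ratio change of at least 30% with cell ATP level not reduced by more than half and red fluorescence within 50% of control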
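Assay system: HT1080 cells carrying an RFP-PRO-GFP reporter | Dosing: Single dose of 20 µM compound, 1% DMSO final | Incubation: Cells overnight before dosing, compound overnight, 37 °C, 5% CO2 | Evaluation: GFP/RFP fluorescence ratio | Control set: DMSO and RFP-L50D-GFP cell wells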
SKN-1 block – C. elegans SKN-1 inhibition. 360,000 compounds, 0.49% hits. C. elegans VP596 Pgst-4::GFP/RFP ratio, acrylamide-induced, 24 h. inhibition, % at 21.8 µM;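 active means interference check ratio from 0.5 to 1.5 plus GFP to RFP signal ratio inhibition reaching or exceeding a fixed threshold, cut at about 30% in these data, passing the limit was not always enough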
NR3A LBD binder – modulators (binders) of human NR3A ligand-binding domain | 340,000 compounds, 2.5% hits | NR3A LBD differential scanning fluorimetry, Tm shift; 0% = protein alone, 100% = glycine-bound protein | Tm shift relative to glycine control, % at 25 µM;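 active means melting temperature shift of at least 10% of the positive control shift, at one fixed dose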
Each line names hits and unclear results; the compound was inactive in the other large screens. Hits are enriched below; roughly 4.7% of the tested compounds scored in any of these assays.

O=C(Nc1ccc(-c2nc3cc(NC(=O)c4cccs4)ccc3o2)cc1)c1cccs1	NR3A LBD binder 57
Cc1c(C(=O)OCC(=O)NCc2ccccc2)oc2ccccc12	none
COCCn1c(C)cc(C(=O)CSc2nc3ccccc3c(=O)n2Cc2ccco2)c1C	NR3A LBD binder 12
S=c1nc[nH]c2c1ncn2-c1ccc(Cl)cc1	none
COc1ccc(/C=C/C(=O)OCC(=O)Nc2ccc(OC)c(S(=O)(=O)N3CCCCC3)c2)cc1	none
Fc1cccc(CSc2ccc(-c3ccco3)nn2)c1	SKN-1 block 49
NC(=O)CCn1c(C(=O)c2ccc(Cl)cc2)c2ccccc2[n+]1[O-]	none
CC1CCCCC1NC(=O)CSc1ccc([N+](=O)[O-])cc1 (centres undefined)	none
NC(=S)n1[nH]c(-c2ccc([N+](=O)[O-])cc2)c(N=Nc2ccc(O)cc2)c1=O	NR3A LBD binder 27
CC(NC(=O)CN(c1ccccc1F)S(C)(=O)=O)c1ccccc1 (centres undefined)	none
COc1ccc(OC)c(-c2csc(NC(=O)COC(=O)c3ccc(NC(=O)CC#N)cc3)n2)c1	NR3A LBD binder 13 (no result: ADAM10 inh, ADAM17 inh)
O=Cc1ccc(Oc2cc(-c3ccccc3)nc(-c3ccccc3)n2)cc1	none
O=C(CCC(=O)OCC(=O)c1ccc(Br)cc1)NC1CCCCC1	NR3A LBD binder 10
O=C(COC(=O)COc1ccc(Cl)cc1)Nc1ccc(F)c([N+](=O)[O-])c1	NR3A LBD binder 12
COc1ccccc1-c1ccc(Nc2cccc(C(C)=O)c2)nn1	NR3A LBD binder 11
c1ccc(-c2csc(N3CCN(c4ccccn4)CC3)n2)cc1	SKN-1 block 47
Cn1c(N)c(C(=O)COC(=O)c2cc(-c3ccccc3)nc3ccccc23)c(=O)n(Cc2ccccc2)c1=O	none (no result: ADAM10 inh, ADAM17 inh)
CC(C)N1CCc2c(sc(NC(=O)c3ccc(S(=O)(=O)N4CCOCC4)cc3)c2C(N)=O)C1	none
O=C(CCCc1ccccc1)NC12CC3CC(CC(C3)C1)C2	none
COc1ccc(CNCCC(c2ccc(OC)cc2)c2ccccc2OC)cc1 (centres undefined)	SKN-1 block 38
Cc1ccc2sc(N(CCCN(C)C)C(=O)c3ccc(S(=O)(=O)N(C)C)cc3)nc2c1C	none
Cc1cccc(NC(=O)COc2ccc(/C=C\c3[nH]c(=O)[nH]c(=O)c3[N+](=O)[O-])cc2)c1	NR3A LBD binder 10
CCOC(=O)C1=NN(C(C)=O)C2(CC(=O)N(c3cc(C)cc(C)c3)C2=O)C1 (centres undefined)	NR3A LBD binder 13
CCOC(=O)[C@@H]1[C@H]2COc3ccc(Br)cc3[C@@H]2N2C(=O)N(c3ccc(Br)cc3)C(=O)[C@]12C	none
COC(=O)C1CCCCN1C(=O)c1cc(COc2cccc3cccnc23)on1 (centres undefined)	none
Cc1cccc(NC(=O)c2cc(-c3cc(C)cc(C)c3O)n[nH]2)c1	NR3A LBD binder 35.7
CCOC(=O)[C@@H]1[C@H]2COc3ccc(Br)cc3[C@H]2N2C(=O)N(c3ccc(C(F)(F)F)cc3)C(=O)[C@]12C	ADAM10 inh 23.6
COc1ccc(NC(=O)c2cc(C)on2)cc1	none
O=C1CCCN1CCCNC(=S)Nc1ccccc1Cl	none
COC(=O)C1=C(C)N(Cc2cccc(C(F)(F)F)c2)C(=NCc2ccc3c(c2)OCO3)NC1c1ccccc1 (centres undefined)	none (no result: MPTP block, MT1-MMP act inh, SKN-1 block, NR3A LBD binder)
COc1ccc(C2CC(c3ccccc3)=NN2c2ccc(Cl)c(C(=O)O)c2)cc1 (centres undefined)	NR3A LBD binder 13
Cc1cc(C)c(CN2CCN(C(=O)Cn3ccc(N)nc3=O)CC2)c(C)c1	none
O=C(c1cccc(C(F)(F)F)c1)C1CCCN(Cc2cccn2-c2ncccn2)C1 (centres undefined)	none
CCCN(C(=O)Cn1c(C(F)(F)F)nc2ccccc21)C1CCS(=O)(=O)C1 (centres undefined)	none
Cc1ccc2[nH]c3c(c2c1)CCc1cn[nH]c1-3	NR3A LBD binder 28
Oc1ccc(/C=N/N=C/c2ccc(O)c(O)c2)cc1O	NR3A LBD binder 28
O=C(O)c1csc(Br)c1Br	none
Cc1ccc(N2CCN(c3ccc(NCc4nc5ccccc5n4C)cc3)CC2)cc1	NR3A LBD binder 13
O=C(Nc1c(-c2ccc(F)c(F)c2)nc2ncccn12)C1CC1	none (no result: MPTP block, MT1-MMP act inh, SKN-1 block, NR3A LBD binder)
CCOC(=O)Cc1nc(N2CCN(CCO)CC2)c2c(C)c(C(=O)OCC)sc2n1	none (no result: MPTP block, MT1-MMP act inh, SKN-1 block, NR3A LBD binder)
NC(=O)c1cc2c(s1)-c1cc(Cl)ccc1SC2	NR3A LBD binder 46.7
O=C(c1ccc(OC2CCN(Cc3ccccc3C(F)(F)F)CC2)cc1)N1CCCCC1	NR3A LBD binder 19
COc1ccc(C(C)C)cc1S(=O)(=O)n1cnc(C)c1	SKN-1 block 40
COc1ccc(NS(=O)(=O)c2ccc(OC)c(NC(=O)CCC3CCCCC3)c2)cc1	NR3A LBD binder 22
C[C@@H]1O[C@H](C2CC2)Cc2[nH]c(=S)[nH]c(=O)c21	none (no result: NR3A LBD binder)
Cc1ccc(S(=O)(=O)N2CCCCC2CCNC(=O)C(=O)NCc2ccco2)cc1 (centres undefined)	NR3A LBD binder 18
CC(=O)NCCCOc1ccc([N+](=O)[O-])cc1Cl	NR3A LBD binder 10
COc1ccc(/C=C/C(=O)Nc2cccc(F)c2)cc1S(=O)(=O)N1CCOCC1	NR3A LBD binder 10
O=C(Nc1nccs1)c1cc2sccc2n1Cc1ccc(F)cc1	none
COc1ccc(-c2cc(-c3ccc(Cl)cc3)n[nH]2)c(O)c1	NR3A LBD binder 49
COC(CNC(=O)c1ccc2c3c(onc13)-c1ccccc1C2=O)OC	MT1-MMP act inh 34.1
COc1ccc(NS(=O)(=O)c2ccc(NC(=O)CCNS(=O)(=O)c3ccc(C)cc3)cc2)cc1	NR3A LBD binder 10
O=C(COC(=O)c1ccc2[nH]c3c(c2c1)CCCC3)Nc1ccc(Cl)cc1Cl	NR3A LBD binder 27.0
CCC(=O)Nc1nc(CC(=O)Nc2ccccc2OC)cs1	SKN-1 block 35.5
S=c1[nH]nc(COc2ccc(Cl)cc2)n1Cc1ccccc1	none
O=C(NCC1OCCc2ccccc21)c1ccc(NC(=O)c2cccc(Br)c2)cc1 (centres undefined)	NR3A LBD binder 28
O=C(Nc1cccnc1)c1noc2c1CCCC2	NR3A LBD binder 11
CCNC1=C(Cl)C(=O)c2ccccc2C1=O	SKN-1 block 37
NC(=O)N1CCN(CCCN2c3ccccc3Sc3cc(Cl)ccc32)CC1	none (no result: NR3A LBD binder)
